Converted amounts (≈) assume the structure as drawn. The source made the active and inactive calls. The rule behind the calls is not given here.
Columns and labels:
Escherichia coli [1] = experiment: Antimicrobial activity against Escherichia coli NCIM 2065 after 24 hrs by serial dilution method; assay type: functional; details: NCIM 2065, 24 h
Method in brief: (§1)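 Broth dilution MIC in nutrient broth, run only for organisms found sensitive in disc diffusion. Compounds are two-fold serially diluted in 1 ml sterile broth per tube, spanning 3.9 to 1000. Inoculated tubes are incubated at 37 °C for 24 h.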

Pseudomonas aeruginosa [2] = experiment: Antimicrobial activity against Pseudomonas aeruginosa NCIM 2200 at 1000 ug/disk after 24 hrs by disk diffusion method; assay type: functional
Method in brief: (§2)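 Disc diffusion on Mueller–Hinton agar. 100 µl of bacterial suspension at 10⁸ CFU/ml is spread on the plate. Discs carry test compounds at two loadings, dissolved in DMSO; DMSO alone serves as negative control. Ofloxacin disc is the positive reference. Plates are incubated at 37 °C for 24 h, and the inhibition zone diameter is measured.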

Aspergillus flavus [3] = experiment: Antimicrobial activity against Aspergillus flavus NCIM 902 at 1000 ug/disk after 72 hrs by disk diffusion method; assay type: functional; details: NCIM 902, 72 h, read-out: DIZ
Method in brief: (§3)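 Disc diffusion on Sabouraud's dextrose agar. 100 µl of fungal suspension at 10⁶ CFU/ml is spread on the plate. Discs carry test compounds at two loadings in DMSO; DMSO alone is the negative control. Clotrimazole disc is the positive reference. Plates are incubated at 27 °C for 72 h, and the zone of inhibition diameter is measured.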

Rhodotorula mucilaginosa [4] = experiment: Antimicrobial activity against Rhodotorula rubra NCIM 3174 after 72 hrs by serial dilution method; assay type: functional; details: NCIM 3174, 72 h
Method in brief: (§4)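 MIC by broth dilution in Sabouraud's dextrose broth, run only on fungi found sensitive in the disc assay. Twofold serial dilutions were made in 1 ml broth per tube, covering 3.9 to 1000. Inoculated tubes were incubated at 27 °C for 72 h.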

Aliivibrio fischeri [5] = experiment: Antimicrobial activity against Vibrio fischeri NCIM 2154 at 1000 ug/disk after 24 hrs by disk diffusion method; assay type: functional; details: NCIM 2154, 24 h, read-out: DIZ
Method in brief: (§5)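 Disc diffusion. 100 µl of bacterial suspension at 10⁸ CFU/ml was spread on Mueller–Hinton agar. Discs loaded with test compound dissolved in DMSO were placed on the lawn, with a DMSO-only disc as negative control. Plates were incubated at 37 °C for 24 h, and the inhibition zone diameter was measured.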

Trichoderma viride [6] = experiment: Antimicrobial activity against Trichoderma viride NCIM 1195 at 500 ug/disk after 72 hrs by disk diffusion method; assay type: functional; details: NCIM 1195, 72 h, read-out: DIZ
Method in brief: (§6)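 Fungal disc diffusion. 100 µl of suspension at 10⁶ CFU/ml was spread on Sabouraud's dextrose agar. Discs carrying test compound in DMSO were applied, with a DMSO-only disc as negative control. Plates were incubated at 27 °C for 72 h, and the zone of inhibition diameter was measured.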

Escherichia coli [7] = experiment: Antimicrobial activity against Escherichia coli NCIM 2065 at 500 ug/disk after 24 hrs by disk diffusion method; assay type: functional; details: NCIM 2065, 24 h, read-out: DIZ; method in brief: as §2
Aspergillus flavus [8] = experiment: Antimicrobial activity against Aspergillus flavus NCIM 902 after 72 hrs by serial dilution method; assay type: functional; details: NCIM 535, 72 h, in the assay text read “NCIM 535” for “NCIM 902”
Method in brief: (§7)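 MIC by broth dilution in Sabouraud's dextrose broth, only for fungi sensitive in disc diffusion. Two-fold serial dilutions of compounds are made in 1 ml broth per tube, range 3.9 to 1000. Inoculated tubes are incubated at 27 °C for 72 h.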

Klebsiella aerogenes [9] = experiment: Antimicrobial activity against Klebsiella aerogenes NCIM 2239 at 500 ug/disk after 24 hrs by disk diffusion method; assay type: functional; details: NCIM 2239, 24 h, read-out: DIZ; method in brief: as §2
Lipomyces lipofer = experiment: Antimicrobial activity against Lipomyces lipofer NCIM 3252 at 500 ug/disk after 72 hrs by disk diffusion method; assay type: functional; method in brief: as §3
Trichoderma viride [10] = experiment: Antimicrobial activity against Trichoderma viride NCIM 1195 at 1000 ug/disk after 72 hrs by disk diffusion method; assay type: functional; details: NCIM 1195, 72 h, read-out: DIZ; method in brief: as §6
Staphylococcus = experiment: Antimicrobial activity against Staphylococcus albus NCIM 2178 at 500 ug/disk after 24 hrs by disk diffusion method; assay type: functional; details: NCIM 2178, 24 h, read-out: DIZ; method in brief: as §5
[11] = test system: Rhodococcus corynebacterioides; experiment: Antimicrobial activity against Corynebacterium rubrum NCIM 2252 at 1000 ug/disk after 24 hrs by disk diffusion method; assay type: functional; details: Rhodococcoides corynebacterioides, NCIM 2252, 24 h; read-out: DIZ; method in brief: as §2
Klebsiella aerogenes [12] = experiment: Antimicrobial activity against Klebsiella aerogenes NCIM 2239 at 1000 ug/disk after 24 hrs by disk diffusion method; assay type: functional; details: NCIM 2239, 24 h, read-out: DIZ; method in brief: as §2
Rhodotorula mucilaginosa [13] = experiment: Antimicrobial activity against Rhodotorula rubra NCIM 3174 at 500 ug/disk after 72 hrs by disk diffusion method; assay type: functional; details: NCIM 3174, 72 h, read-out: DIZ; method in brief: as §6
Aspergillus parasiticus [14] = experiment: Antimicrobial activity against Aspergillus parasiticus NCIM 904 after 72 hrs by serial dilution method; assay type: functional; details: NCIM 904, 72 h; method in brief: as §7
Trichoderma viride [15] = experiment: Antimicrobial activity against Trichoderma viride NCIM 1195 after 72 hrs by serial dilution method; assay type: functional; details: NCIM 1195, 72 h; method in brief: as §4
Penicillium chrysogenum = experiment: Antimicrobial activity against Penicillium chrysogenum NCIM 707 at 500 ug/disk after 72 hrs by disk diffusion method; assay type: functional; method in brief: as §3
Rhodotorula mucilaginosa [16] = experiment: Antimicrobial activity against Rhodotorula rubra NCIM 3174 at 1000 ug/disk after 72 hrs by disk diffusion method; assay type: functional; details: NCIM 3174, 72 h, read-out: DIZ; method in brief: as §6
Bacillus subtilis [17] = experiment: Antimicrobial activity against Bacillus subtilis NCIM 2063 at 1000 ug/disk after 24 hrs by disk diffusion method; assay type: functional; details: NCIM 2063, 24 h, read-out: DIZ; method in brief: as §2
[18] = test system: Rhodococcus corynebacterioides; experiment: Antimicrobial activity against Corynebacterium rubrum NCIM 2252 at 500 ug/disk after 24 hrs by disk diffusion method; assay type: functional; details: Rhodococcoides corynebacterioides, NCIM 2252, 24 h; read-out: DIZ; method in brief: as §2
Aspergillus fumigatus [19] = experiment: Antimicrobial activity against Aspergillus fumigatus NCIM 902 at 500 ug/disk after 72 hrs by disk diffusion method; assay type: functional; method in brief: as §3
Bacillus cereus [20] = experiment: Antimicrobial activity against Bacillus cereus NCIM 2155 at 1000 ug/disk after 24 hrs by disk diffusion method; assay type: functional; details: NCIM 2155, 24 h, read-out: DIZ; method in brief: as §2
Pseudomonas aeruginosa [21] = experiment: Antimicrobial activity against Pseudomonas aeruginosa NCIM 2200 at 500 ug/disk after 24 hrs by disk diffusion method; assay type: functional; method in brief: as §5
Proteus vulgaris [22] = experiment: Antimicrobial activity against Proteus vulgaris NCIM 2027 at 500 ug/disk after 24 hrs by disk diffusion method; assay type: functional; details: NCIM 2027, 24 h, read-out: DIZ; method in brief: as §2
Bacillus cereus [23] = experiment: Antimicrobial activity against Bacillus cereus NCIM 2155 at 500 ug/disk after 24 hrs by disk diffusion method; assay type: functional; details: NCIM 2155, 24 h, read-out: DIZ; method in brief: as §2
Salmonella typhimurium = experiment: Antimicrobial activity against Salmonella Typhimurium NCIM 2501 at 500 ug/disk after 24 hrs by disk diffusion method; assay type: functional, Salmonella enterica subsp. enterica serovar Typhimurium; details: Salmonella enterica, NCIM 2501, 24 h; read-out: DIZ; method in brief: as §5
Aspergillus parasiticus [24] = experiment: Antimicrobial activity against Aspergillus parasiticus NCIM 904 at 1000 ug/disk after 72 hrs by disk diffusion method; assay type: functional; details: NCIM 904, 72 h, read-out: DIZ; method in brief: as §3
Aliivibrio fischeri [25] = experiment: Antimicrobial activity against Vibrio fischeri NCIM 2154 at 500 ug/disk after 24 hrs by disk diffusion method; assay type: functional; details: NCIM 2154, 24 h, read-out: DIZ; method in brief: as §5
Aspergillus fumigatus [26] = experiment: Antimicrobial activity against Aspergillus fumigatus NCIM 902 at 1000 ug/disk after 72 hrs by disk diffusion method; assay type: functional; details: NCIM 902, 72 h, read-out: DIZ; method in brief: as §3
Bacillus subtilis [27] = experiment: Antimicrobial activity against Bacillus subtilis NCIM 2063 after 24 hrs by serial dilution method; assay type: functional; details: NCIM 2063, 24 h; method in brief: as §1
Proteus vulgaris [28] = experiment: Antimicrobial activity against Proteus vulgaris NCIM 2027 at 1000 ug/disk after 24 hrs by disk diffusion method; assay type: functional; details: NCIM 2027, 24 h, read-out: DIZ; method in brief: as §2

| MIC (Escherichia coli [1]) [µg/mL] | MIC (Rhodotorula mucilaginosa [4]) [µg/mL] | MIC (Aspergillus flavus [8]) [µg/mL] | MIC (Aspergillus parasiticus [14]) [µg/mL] | MIC (Trichoderma viride [15]) [µg/mL] | Compound | zone of inhibition at 1000 µg/disc (Aspergillus flavus [3]) [mm] | zone of inhibition at 1000 µg/disc (Aliivibrio fischeri [5]) [mm] | zone of inhibition at 500 µg/disc (Trichoderma viride [6]) [mm] | zone of inhibition at 500 µg/disc (Escherichia coli [7]) [mm] | zone of inhibition at 500 µg/disc (Klebsiella aerogenes [9]) [mm] | zone of inhibition at 1000 µg/disc (Trichoderma viride [10]) [mm] | zone of inhibition at 500 µg/disc (Staphylococcus) [mm] | zone of inhibition at 1000 µg/disc [11] [mm] | zone of inhibition at 1000 µg/disc (Klebsiella aerogenes [12]) [mm] | zone of inhibition at 500 µg/disc (Rhodotorula mucilaginosa [13]) [mm] | diameter of the inhibition zone (DIZ) (Penicillium chrysogenum) | zone of inhibition at 1000 µg/disc (Rhodotorula mucilaginosa [16]) [mm] | zone of inhibition at 1000 µg/disc (Bacillus subtilis [17]) [mm] | zone of inhibition at 500 µg/disc [18] [mm] | diameter of the inhibition zone (DIZ) (Aspergillus fumigatus [19]) | other results |
| --- | --- | --- | --- | --- | --- | --- | --- | --- | --- | --- | --- | --- | --- | --- | --- | --- | --- | --- | --- | --- | --- |
| 62.5 (≈ 161 µM) | 15.6 (≈ 40.2 µM) | 125 (≈ 322 µM) | 3.9 (≈ 10.1 µM) | 62.5 (≈ 161 µM) | CC1(C)CC(=O)C2=C(C1)Nc1c(ccc3ccccc13)C2c1ccc(Cl)cc1 (centres undefined) | 8 | 9 | 7 | 7 | 8 | 9 | 7 | 10 | 11 | 9 | inactive | 13 | 10 | 7 | inactive | zone of inhibition at 1000 µg/disc (Pseudomonas aeruginosa [2]; NCIM 2200, 24 h, read-out: DIZ): 9 mm; diameter of the inhibition zone (DIZ) (Lipomyces lipofer): inactive; zone of inhibition at 1000 µg/disc (Bacillus cereus [20]): 13 mm; zone of inhibition at 500 µg/disc (Pseudomonas aeruginosa [21]; NCIM 2200, 24 h, read-out: DIZ): 7 mm; zone of inhibition at 500 µg/disc (Proteus vulgaris [22]): 9 mm; zone of inhibition at 500 µg/disc (Bacillus cereus [23]): 10 mm; zone of inhibition at 500 µg/disc (Salmonella typhimurium): 9 mm; zone of inhibition at 1000 µg/disc (Aspergillus parasiticus [24]): 17 mm; zone of inhibition at 500 µg/disc (Aliivibrio fischeri [25]): 7 mm; zone of inhibition at 1000 µg/disc (Aspergillus fumigatus [26]): 8 mm; MIC (Bacillus subtilis [27]): 31.2 µg/mL (≈ 80.4 µM); zone of inhibition at 1000 µg/disc (Proteus vulgaris [28]): 10 mm |
| 31.2 (≈ 84.2 µM) | 3.9 (≈ 10.5 µM) | 31.2 (≈ 84.2 µM) | 15.6 (≈ 42.1 µM) | 62.5 (≈ 169 µM) | O=C1CCCC2=C1C(c1cccc([N+](=O)[O-])c1)c1ccc3ccccc3c1N2 (centres undefined) | 12 | 9 | 9 | 9 | 7 | 10 | 8 | 8 | 9 | 10 | inactive | 14 | 12 | 7 | inactive | diameter of the inhibition zone (DIZ) (Pseudomonas aeruginosa [2]): inactive; zone of inhibition at 500 µg/disc (Lipomyces lipofer; NCIM 3252, 72 h, read-out: DIZ): 8 mm; zone of inhibition at 1000 µg/disc (Bacillus cereus [20]): 10 mm; diameter of the inhibition zone (DIZ) (Pseudomonas aeruginosa [21]): inactive; zone of inhibition at 500 µg/disc (Proteus vulgaris [22]): 7 mm; zone of inhibition at 500 µg/disc (Bacillus cereus [23]): 7 mm; zone of inhibition at 500 µg/disc (Salmonella typhimurium): 7 mm; zone of inhibition at 1000 µg/disc (Aspergillus parasiticus [24]): 13 mm; zone of inhibition at 500 µg/disc (Aliivibrio fischeri [25]): 7 mm; zone of inhibition at 1000 µg/disc (Aspergillus fumigatus [26]): 9 mm; MIC (Bacillus subtilis [27]): 31.2 µg/mL (≈ 84.2 µM); zone of inhibition at 1000 µg/disc (Proteus vulgaris [28]): 9 mm |

Source: ChEMBL document CHEMBL1138564, “Microwave-induced synthesis and anti-microbial activities of 7,10,11,12-tetrahydrobenzo[c]acridin-8(9H)-one derivatives” (2009)
